# Screens: PubChem, several laboratories
# Only some compounds are listed: those with a hit (about 1.3% of all), similar ones and a draw of the others.
# ARFGAP1 inhibitor – inhibitors of rat ARFGAP1; Q62848; Arfgap1-stimulated ARF1 GTP hydrolysis, GDP FP detection; inhibition, % at 16.5 µM; 360,000 tested, 0.26% active; AID 651572;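 active = inhibition above a per-plate limit, mean inhibition of low control wells plus 3 SD, cut at about 25% in these data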
#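 system = rat Arfgap1 catalytic domain, aa 1-136 | technique = FP, GDP Alexa 633 tracer displaced from anti-GDP antibody, 620/688 nm | compound = one concentration, 16.5 µM, DMSO 1.26% | medium = HEPES-based buffer, pH 7.5 | timing = compound-enzyme preincubation 20 min, reaction 120 min, detection 60 min, 25 °C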
# Casp6 inh – caspase-6 (human) enzyme inhibition; purified caspase-6, Z-VEID-R110 cleavage fluorescence; inhibition, % at 12.5 µM; 350,000 tested, 0.53% active; AID 686996;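 active = mean inhibition across replicates at least about 35%, with every replicate also reaching that limit, limit read from the data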
# Target sequence (P55212 24-179 limits assumed): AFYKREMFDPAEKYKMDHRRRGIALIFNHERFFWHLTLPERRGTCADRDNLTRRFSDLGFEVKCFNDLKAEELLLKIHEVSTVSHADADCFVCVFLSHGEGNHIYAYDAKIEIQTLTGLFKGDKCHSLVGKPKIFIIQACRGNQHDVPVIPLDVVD
# Target sequence (P55212 194-293 limits assumed): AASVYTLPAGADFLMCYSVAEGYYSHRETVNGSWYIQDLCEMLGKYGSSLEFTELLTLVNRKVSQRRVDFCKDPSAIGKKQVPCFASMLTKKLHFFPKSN
# LEDGF integ inh – blocks HIV-1 LEDGF/p75-dependent DNA integration; TR-FRET IN-LEDGF/p75 DNA integration, Eu/Cy5; inhibition, % at 3.7 µM; 370,000 tested, 0.64% active; AID 743269;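 active = inhibition above the screen-wide mean plus 3 SD, cut at about 13% in these data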;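 also: signal is the Cy5 over europium emission ratio at 671 and 618 nm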
# ASAP1 GAP inh – inhibitors of human ASAP1 ArfGAP activity. 360,000 tested, 0.19% active. inhibition, % at 16.5 µM. ASAP1-stimulated ARF1 GTP hydrolysis, GDP FP detection; in the data active = inhibition above about 25%
# TDP2 absorb – TDP2 (human) inhibition, absorbance primary screen; O95551; recombinant TDP2, T5PNP hydrolysis, p-nitrophenol absorbance 415 nm; inhibition, % at 12.8 µM; 370,000 tested, 0.34% active; AID 720702;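 active = inhibition above the mean of all tested compounds plus 3 SD, set per campaign, cut at about 25% in these data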
# Target sequence (O95551 whole entry, looked up): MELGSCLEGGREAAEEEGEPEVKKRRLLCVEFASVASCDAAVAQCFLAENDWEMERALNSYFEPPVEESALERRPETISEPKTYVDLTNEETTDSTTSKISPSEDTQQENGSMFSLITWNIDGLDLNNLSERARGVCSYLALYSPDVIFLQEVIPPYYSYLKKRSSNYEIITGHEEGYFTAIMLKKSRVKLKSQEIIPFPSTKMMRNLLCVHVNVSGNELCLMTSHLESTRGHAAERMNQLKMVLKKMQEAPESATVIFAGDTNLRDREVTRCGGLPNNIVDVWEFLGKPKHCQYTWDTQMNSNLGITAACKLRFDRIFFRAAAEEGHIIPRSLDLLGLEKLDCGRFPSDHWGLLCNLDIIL
#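 test system = human TDP2 enzyme | input = TDP2 enzyme at 120 nM final | medium = 50 mM Tris-HCl pH 7.5 with Mg2+, KCl, DTT, BSA | also added = T5PNP substrate, 5 mM | times = 2 h at 37 °C | technique = epi absorbance | benchmarks = high control without enzyme, low control DMSO plus TDP2 | replication = each compound tested once, singlicate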
# IN multimer up – counter-screen for LEDGF/p75 integration inhibitors: HIV-1 integrase multimerization activators; 2,000 tested, 17% active; TR-FRET HIV-1 integrase multimerization, biochemical; shares compounds with LEDGF integ inh; AID 1053131; activation, % at 7.7 µM; in the data active = activation above about 8.9%
# TR-FRET interf – counter-screen for LEDGF/p75 integration inhibitors: TR-FRET optical interference. shares compounds with LEDGF integ inh. 2,000 tested, under 10 active. TR-FRET optical interference counterscreen, HIV-1 IN multimerization. inhibition, % at 7.7 µM;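 active = inhibition above the mean over all tested compounds plus 3 SD, which no compound reached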
# LEDGF integ conf – confirmation of HIV-1 LEDGF/p75-dependent integration inhibitors. 2,000 tested, 36% active. TR-FRET LEDGF/p75-dependent HIV-1 integration, biochemical. AID 1053136. inhibition, % at 3.7 µM. shares compounds with LEDGF integ inh; in the data active = inhibition above about 14%
# Hits are given with their value; – = inactive; · = no result shown.
SMILES,ARFGAP1 inhibitor,Casp6 inh,LEDGF integ inh,ASAP1 GAP inh,TDP2 absorb,IN multimer up,TR-FRET interf,LEDGF integ conf
O=C(O)c1cccc(-n2cccc2/C=C\[N+](=O)[O-])c1,–,·,32,–,–,–,–,–
CCc1nc2ccc(C(=O)NCc3cccs3)cn2c1N(CCC(C)C)CCN(C)C,–,–,13.9,–,–,–,–,–
O=C1c2cccc(NCCCNCCO)c2C(=O)c2cccc(NCCCNCCO)c21,–,–,15.7,–,–,17.6,–,13.4
Cn1c(N)c(C(c2ccccc2)c2c(N)n(C)c(=O)n(C)c2=O)c(=O)n(C)c1=O,–,·,–,–,–,·,·,·
O=S(=O)(NN=Cc1ccc(O)cc1O)c1cc(Cl)c(Cl)cc1Cl,–,–,–,–,–,·,·,·
O=c1cc(-c2ccc(O)c(O)c2)oc2cc(O)cc(O)c12,–,–,42.0,–,–,15.4,–,88.0
CCC(Sc1nc2ccccc2[nH]1)C(=O)Nc1cc(C)on1 (stereo unspecified),–,·,29,–,–,–,–,–
COC(=O)C1=C(N)N(c2ccc(F)cc2)C2=C(C(=O)CCC2)C1c1ccc2c(c1)OCO2 (stereo unspecified),–,·,18,–,–,–,–,–
Cn1cccc1C(=O)OCC(=O)NCCc1ccc(S(N)(=O)=O)cc1,–,–,–,–,–,·,·,·
O=C1c2cc(CO)cc(O)c2C(=O)c2c(O[C@@H]3OC(CO)[C@@H](O)[C@@H](O)[C@@H]3O)cccc21 (stereo partly specified),–,–,–,–,–,·,·,·
c1ccc(CNc2ccc(N3CCOCC3)cc2)cc1,–,–,15,–,–,–,–,–
O=C(O)c1ccc(-n2cccc2/C=C2/NC(=O)N(c3cccc(Cl)c3)C2=O)cc1,–,81,33,–,–,13,–,31
CCOC(=O)C1=C(O)/C(=C\c2ccc(CNC(=O)C(=O)Nc3ccccc3)o2)N=C1C,–,·,25,–,–,10,–,26
Nc1cc(=O)[nH]c(SCC(=O)Nc2ccccc2-c2ccccc2)n1,–,–,–,–,–,·,·,·
CCOC(=O)/C=C/C(=O)Nc1ccccc1-c1ccccc1NC(=O)/C=C/C(=O)OCC,–,–,55.8,–,–,–,–,–
COc1ccccc1NC(=O)CSCC(=O)N1c2ccccc2CCc2ccccc21,–,–,13.4,–,–,–,–,–
CC1=CN2C(=N)/C(=C/c3ccco3)C(=O)N=C2S1,–,–,–,–,–,·,·,·
Cc1ccc(C(=O)Nc2nc(-c3ccccc3)c(-c3ccccc3)o2)cc1,–,·,21,–,–,–,–,23
COC(=O)Cc1c(C)nc2nc(Cc3ccccc3)[nH]n2c1=O,–,·,14,–,–,–,–,–
O=C1/C(=C\c2ccc(-c3ccccc3Cl)o2)SC(=S)N1CC1CCCO1 (stereo unspecified),–,·,–,–,–,·,·,·
Cc1cc(CNC(=O)Cn2cc([N+](=O)[O-])cn2)c2ccccc2n1,–,–,17.4,–,–,–,–,–
Nc1n[nH]c(CCCO)n1,–,·,24.6,–,–,–,–,–
O=C(NCc1ccc2c(c1)OCO2)C1CC(c2cccc(Br)c2)=NO1 (stereo unspecified),–,·,–,–,–,·,·,·
CCN=C1S/C(=C\c2cc(Cl)c(OC)c(OC)c2)C(=O)N1CC,–,–,17.4,–,–,–,–,–
COc1cc(NC(=O)c2cc(Cl)ccc2Cl)ccc1-c1cc2ccccc2oc1=O,–,·,35,–,–,–,–,–
SMILES,ARFGAP1 inhibitor,Casp6 inh,LEDGF integ inh,ASAP1 GAP inh,TDP2 absorb,IN multimer up,TR-FRET interf,LEDGF integ conf
CN(C)c1ccc(C(=S)N2CCN(c3ccc([N+](=O)[O-])cc3)CC2)cc1,–,–,–,–,–,·,·,·
COCCn1c(SCc2ccc(OC)c(F)c2)nnc1-c1ccncc1,–,–,–,–,–,·,·,·
Cc1ccc2[nH]c3ccccc3c(=O)c2c1,–,–,–,–,–,·,·,·
Cc1c(Br)c(=O)oc2c(Br)c(O)ccc12,–,–,–,–,–,·,·,·
O=C(NC1CCCCCC1)c1cccnc1Sc1ccccc1,–,–,24.0,–,–,–,–,–
O=C(c1ccccc1)c1nn(-c2ccc(Cl)cc2)c(=O)cc1C(F)(F)F,–,·,23,–,–,–,–,19
COc1ccc(OC)c(/C=C/C(=O)N2CCCc3ccccc32)c1,–,–,–,–,–,·,·,·
O=C(/C=C/c1ccco1)Nc1sc2c(c1C(=O)O)CCC2,–,61,21,–,–,–,–,–
CCOc1ccc(-c2nn[nH]n2)cc1,–,·,–,–,–,·,·,·
CN(C)S(=O)(=O)c1cccc(NC(=S)N/N=C/c2ccc(O)c(O)c2O)c1,–,37.9,55.3,–,–,18.9,–,41.4
NC(=O)c1sc2nc(-c3ccco3)ccc2c1N,–,·,41,–,–,13,–,–
CC(C)C[C@H]1CNC(=O)C(=O)N1C[C@H](Cc1ccc(O)cc1)NC(=O)Cc1ccccc1,–,–,75,–,–,–,–,–
CCCn1c2ccccc2c2nnc(SCc3[nH]c(=O)[nH]c3C(=O)CCCCC(=O)OCC)nc21,–,·,30,–,–,–,–,19
O=C(CCN1CCOCC1)N1c2ccccc2Sc2ccc(Cl)cc21,–,–,17,–,–,–,–,–
CCNC(=O)c1ccccc1SCc1ccccc1,–,–,14.1,–,–,–,–,–
CCOc1ccc(NC(=O)Cn2cncc2-c2ccc([N+](=O)[O-])cc2)cc1,–,–,–,–,–,·,·,·
CC(C)CC1Nc2ncnc(N3CCN(c4ccccn4)CC3)c2N(Cc2ccc(Br)cc2)C1=O (stereo unspecified),–,–,–,–,–,·,·,·
CCOC(=O)[C@@H](NC(=O)/C=C/[C@H]1O[C@@H](n2cc(C)c(=O)[nH]c2=O)C[C@@H]1O)C(C)C,–,–,–,–,–,·,·,·
COc1ccc(OC)c(N2C(=O)[C@@H]3C(c4ccccc4Cl)=NO[C@@H]3C2=O)c1,–,·,23,–,–,–,–,26
CCSc1nnc(C)c2ccccc12,–,·,–,–,–,·,·,·
O=C(Nc1nccs1)c1ccc(S(=O)(=O)N2CCCCC2)cc1,–,–,15.1,–,–,–,–,–
COc1cccc(CC(=O)NNC(=O)c2ccc3c(c2)OCO3)c1,–,–,–,–,–,·,·,·
Cc1cc(NC(=O)CSc2ncnc3sccc23)no1,–,–,–,–,–,·,·,·
